Assay results from ChEMBL document CHEMBL4196022, “Alkynyl-containing phenylthiazoles: Systemically active antibacterial agents effective against methicillin-resistant Staphylococcus aureus (MRSA)” (Eur J Med Chem, 2018).
≈ marks a conversion by molar mass, not a printed value.

How the values were obtained:
Staphylococcus aureus [1] = test: Antibacterial activity against methicillin-resistant Staphylococcus aureus NRS107 after 20 hrs by broth microdilution assay; assay type: functional; details: NRS107, 20 h
Procedure, shortened: (§1)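 Broth microdilution per CLSI in cation-adjusted Mueller Hinton broth. Compounds serially diluted, in triplicate. Incubation at 37 °C for at least 20 hours. MIC taken as the lowest concentration with no visible bacterial growth.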

Staphylococcus aureus [2] = test: Antibacterial activity against methicillin-resistant Staphylococcus aureus USA300 after 20 hrs by broth microdilution assay; assay type: functional; details: USA300, 20 h; procedure, shortened: as §1
Staphylococcus aureus [3] = test: Bactericidal activity against methicillin-resistant Staphylococcus aureus USA300 up to 18 hrs by broth microdilution assay; assay type: functional; details: USA300, 18 h, read-out: MBC99.9
Staphylococcus aureus [4] = test: Bactericidal activity against methicillin-resistant Staphylococcus aureus NRS107 up to 18 hrs by broth microdilution assay; assay type: functional; details: NRS107, 18 h, read-out: MBC99.9
Staphylococcus aureus [5] = test: Antibacterial activity against methicillin-resistant Staphylococcus aureus NRS119 after 20 hrs by broth microdilution assay; assay type: functional; details: NRS119, 20 h; procedure, shortened: as §1
Staphylococcus aureus [6] = test: Bactericidal activity against methicillin-resistant Staphylococcus aureus NRS119 up to 18 hrs by broth microdilution assay; assay type: functional; details: NRS119, 18 h, read-out: MBC99.9
Staphylococcus aureus [7] = test: Antibacterial activity against methicillin-resistant Staphylococcus aureus NRS123 (USA400) after 20 hrs by broth microdilution assay; assay type: functional; procedure, shortened: as §1
Staphylococcus aureus [8] = test: Bactericidal activity against methicillin resistant Staphylococcus aureus NRS123 (USA400) up to 18 hrs by broth microdilution assay; assay type: functional; details: read-out: MBC99.9
Staphylococcus aureus [9] = test: Antibacterial activity against vancomycin-resistant Staphylococcus aureus VRS10 after 20 hrs by broth microdilution assay; assay type: functional; details: VRS10, 20 h; procedure, shortened: as §1
Staphylococcus aureus [10] = test: Bactericidal activity against methicillin resistant vancomycin-resistant Staphylococcus aureus VRS10 up to 18 hrs by broth microdilution assay; assay type: functional; details: VRS10, 18 h, read-out: MBC99.9
Staphylococcus aureus [11] = test: Antibacterial activity against vancomycin-resistant Staphylococcus aureus VRS11a after 20 hrs by broth microdilution assay; assay type: functional; procedure, shortened: as §1
Staphylococcus aureus [12] = test: Bactericidal activity against methicillin resistant vancomycin-resistant Staphylococcus aureus VRS11a up to 18 hrs by broth microdilution assay; assay type: functional; details: read-out: MBC99.9
Staphylococcus aureus [13] = test: Antibacterial activity against vancomycin-resistant Staphylococcus aureus VRS12 after 20 hrs by broth microdilution assay; assay type: functional; details: VRS12, 20 h; procedure, shortened: as §1
Staphylococcus aureus [14] = test: Bactericidal activity against methicillin resistant vancomycin-resistant Staphylococcus aureus VRS12 up to 18 hrs by broth microdilution assay; assay type: functional; details: VRS12, 18 h, read-out: MBC99.9
Procedure, shortened: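 MBC set up from the MIC plates. Aliquots from wells with no growth spotted onto tryptic soy agar and incubated at 37 °C for at least 18 hours. MBC taken as the lowest concentration giving 99.9% inhibition of bacterial growth.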

Staphylococcus aureus [15] = test: Potency index, ratio of vancomycin MIC to compound MIC for antibacterial activity against vancomycin-resistant Staphylococcus aureus VRS10; assay type: functional
Staphylococcus aureus [16] = test: Potency index, ratio of vancomycin MIC to compound MIC for antibacterial activity against vancomycin-resistant Staphylococcus aureus VRS11a; assay type: functional
Staphylococcus aureus [17] = test: Potency index, ratio of vancomycin MIC to compound MIC for antibacterial activity against vancomycin-resistant Staphylococcus aureus VRS12; assay type: functional
Staphylococcus aureus [18] = test: Ratio of MBC to MIC for methicillin-resistant Staphylococcus aureus USA300; assay type: functional
Procedure, shortened: (§2)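 MBC/MIC ratio. […] MBC by plating no-growth wells onto tryptic soy agar at 37 °C for at least 18 h; taken as the concentration giving 99.9% growth inhibition.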

Staphylococcus aureus [19] = test: Ratio of MBC to MIC for methicillin-resistant Staphylococcus aureus NRS107; assay type: functional; procedure, shortened: as §2
Staphylococcus aureus [20] = test: Ratio of MBC to MIC for methicillin-resistant Staphylococcus aureus NRS119; assay type: functional; procedure, shortened: as §2
Staphylococcus aureus [21] = test: Ratio of MBC to MIC for methicillin-resistant Staphylococcus aureus NRS123 (USA400); assay type: functional; details: read-out: Ratio; procedure, shortened: as §2
Staphylococcus aureus [22] = test: Ratio of MBC to MIC for vancomycin-resistant Staphylococcus aureus VRS10; assay type: functional; procedure, shortened: as §2
Staphylococcus aureus [23] = test: Ratio of MBC to MIC for vancomycin-resistant Staphylococcus aureus VRS11a; assay type: functional; procedure, shortened: as §2
Staphylococcus aureus [24] = test: Ratio of MBC to MIC for vancomycin-resistant Staphylococcus aureus VRS12; assay type: functional; procedure, shortened: as §2
HRT-18 cell line = test: Cytotoxicity against human HRT18 cells assessed as reduction in cell viability up to 32 ug/ml after 2 hrs by MTS assay; assay type: cell-based; details: hrt-18, 2 h
[25] = Selectivity index, ratio of toxic concentration for human HRT18 cells to MIC for methicillin-resistant Staphylococcus aureus; assay type: toxicity; details: read-out: Selectivity Index
Staphylococcus aureus [26] = test: Antibacterial activity against methicillin-resistant Staphylococcus aureus USA300 in Balb/c mouse skin infection model assessed as reduction in bacterial burden in wounded skin area at 2% administered topically twice daily for 5 consecutive days measured 12 hrs post last dose relative to control; assay type: functional; set-up: scale not given: the % may be the effect or the level left
Procedure, shortened: (§3)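 Female Balb/c mice, 8 weeks old, n=5 per group. Intradermal injection of 40 μL of 1.32×10^9 CFU/mL USA300; a wound formed by ~66 h. Treated topically with a 2% suspension in petroleum jelly twice daily for 5 days; the vehicle group served as control. Wounds excised 12 h after the last dose, homogenized in PBS and plated on mannitol salt agar; sites also observed for redness and swelling.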

Mus musculus [27] = test: Induction of inflammation in Balb/c mouse infected with methicillin-resistant Staphylococcus aureus USA300 assessed as redness around wounded skin area at 2% administered topically twice daily for 5 consecutive days measured 12 hrs post last dose relative to control; assay type: organism-based; details: in vivo, topical_or_ocular; procedure, shortened: as §3
Mus musculus [28] = test: Induction of inflammation in Balb/c mouse infected with methicillin-resistant Staphylococcus aureus USA300 assessed as swelling around wounded skin area at 2% administered topically twice daily for 5 consecutive days measured 12 hrs post last dose; assay type: organism-based; details: in vivo, topical_or_ocular; procedure, shortened: as §3
Mus musculus [29] = test: Toxicity in wounded skin area of Balb/c mouse infected with methicillin-resistant Staphylococcus aureus USA300 at 2% administered topically twice daily for 5 consecutive days measured 12 hrs post last dose; assay type: organism-based; details: in vivo, topical_or_ocular; procedure, shortened: as §3

Compound | MIC (Staphylococcus aureus [1]) [µg/mL] | MIC (Staphylococcus aureus [2]) [µg/mL] | MBC (Staphylococcus aureus [3]) [µg/mL] | MBC (Staphylococcus aureus [4]) [µg/mL] | MIC (Staphylococcus aureus [5]) [µg/mL] | MBC (Staphylococcus aureus [6]) [µg/mL] | MIC (Staphylococcus aureus [7]) [µg/mL] | MBC (Staphylococcus aureus [8]) [µg/mL] | MIC (Staphylococcus aureus [9]) [µg/mL] | MBC (Staphylococcus aureus [10]) [µg/mL] | MIC (Staphylococcus aureus [11]) [µg/mL] | MBC (Staphylococcus aureus [12]) [µg/mL] | MIC (Staphylococcus aureus [13]) [µg/mL] | MBC (Staphylococcus aureus [14]) [µg/mL] | Ratio (Staphylococcus aureus [15]) | Ratio (Staphylococcus aureus [16]) | Ratio (Staphylococcus aureus [17]) | Ratio (Staphylococcus aureus [18]) | Ratio (Staphylococcus aureus [19]) | Ratio (Staphylococcus aureus [20]) | also measured
C/C(=N\NC1=NCCN1)c1sc(-c2ccc(C#CC(C)(C)C)cc2)nc1C | 2 (≈ 5.27 µM) | 2 (≈ 5.27 µM) | 4 (≈ 10.5 µM) | 4 (≈ 10.5 µM) | 2 (≈ 5.27 µM) | 2 (≈ 5.27 µM) | 4 (≈ 10.5 µM) | 16 (≈ 42.2 µM) | 4 (≈ 10.5 µM) | 4 (≈ 10.5 µM) | 4 (≈ 10.5 µM) | 4 (≈ 10.5 µM) | 4 (≈ 10.5 µM) | 8 (≈ 21.1 µM) | >100 | >100 | 4 | <=3 | <=3 | <=3 | Ratio (Staphylococcus aureus [21]): 4; Ratio (Staphylococcus aureus [22]): <=3; Ratio (Staphylococcus aureus [23]): <=3; Ratio (Staphylococcus aureus [24]): <=3; Activity (HRT-18 cell line): Non-Toxic; selectivity ratio [25]: 7 to 31
CC(=O)O[C@H]1C[C@@]2(C)[C@@H](C[C@@H](O)[C@H]3[C@@]4(C)CC[C@@H](O)[C@@H](C)[C@@H]4CC[C@@]32C)/C1=C(\CCC=C(C)C)C(=O)O [FUSIDIC ACID] |  |  |  |  |  |  |  |  |  |  |  |  |  |  |  |  |  |  |  |  | Activity (Staphylococcus aureus [26]): 78%; Activity (Mus musculus [27]): Non-Toxic; Activity (Mus musculus [28]): Non-Toxic; Activity (Mus musculus [29]): Non-Toxic
C/C(=N\NC1=NCCN1)c1sc(-c2ccc(C#Cc3ccccc3)cc2)nc1C |  | 8 (≈ 20 µM) | 16 (≈ 40 µM) |  |  |  |  |  |  |  |  |  |  |  |  |  |  | <=3 |  |  | 
C/C(=N\NC(=N)N)c1sc(-c2ccc(C#CC(C)(C)C)cc2)nc1C | 2 (≈ 5.66 µM) | 4 (≈ 11.3 µM) | 4 (≈ 11.3 µM) | 4 (≈ 11.3 µM) | 2 (≈ 5.66 µM) | 2 (≈ 5.66 µM) | 4 (≈ 11.3 µM) | 16 (≈ 45.3 µM) | 4 (≈ 11.3 µM) | 4 (≈ 11.3 µM) | 2 (≈ 5.66 µM) | 8 (≈ 22.6 µM) | 4 (≈ 11.3 µM) | 4 (≈ 11.3 µM) | >100 | >100 | 4 | <=3 | <=3 | <=3 | Ratio (Staphylococcus aureus [21]): 4; Ratio (Staphylococcus aureus [22]): <=3; Ratio (Staphylococcus aureus [23]; read-out: Ratio): 4; Ratio (Staphylococcus aureus [24]): <=3; Activity (HRT-18 cell line): Non-Toxic; selectivity ratio [25]: 7 to 31
